These results are taken from paper PMC5797669 (Cellular signalling, 2016).

Where no end group is shown, it is not given here. Some results are limits rather than exact numbers.

For one experiment, the target named is hY4R S^7.100/103A (Homo sapiens, UniProt P50391, S369A/S372A). Kind of experiment: TAMRA-hPP ligand uptake by fluorescence microscopy. Format: cell-based. Particulars: HEK293, 100 nM, 60 min, acidic wash pH 3.0, Mean ± S.E.M., n ≥ 4. The essentials: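 HEK293 cells on slides at 70–80% confluence, transfected (Lipofectamine 2000) with 1 µg receptor plasmid. Next day, starved 30 min at 37 °C in Opti-MEM, optionally with Hoechst33342. […] Intracellular fluorescence quantified per cell, ≥10 cells per experiment.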
Sequence of hY4R S^7.100/103A (P50391 whole entry S369A/S372A): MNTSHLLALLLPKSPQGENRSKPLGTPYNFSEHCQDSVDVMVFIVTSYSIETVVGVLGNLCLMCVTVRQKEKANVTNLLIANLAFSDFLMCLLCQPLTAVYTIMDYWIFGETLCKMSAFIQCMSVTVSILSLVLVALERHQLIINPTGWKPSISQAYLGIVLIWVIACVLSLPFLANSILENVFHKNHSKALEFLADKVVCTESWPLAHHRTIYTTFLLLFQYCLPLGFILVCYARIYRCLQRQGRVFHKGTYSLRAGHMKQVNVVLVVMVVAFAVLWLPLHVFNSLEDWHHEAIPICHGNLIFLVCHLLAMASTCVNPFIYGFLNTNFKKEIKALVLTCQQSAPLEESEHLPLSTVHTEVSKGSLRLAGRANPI

Another experiment concerns hY4R point mutants. Kind of experiment: [^125I]-hPP cell surface binding assay. The arrangement: species or system human. The conditions noted are these: all point mutants; HEK293; compared to WT (set to 100%). The procedure, abridged:
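EYFP-fused receptor constructs transiently expressed in HEK293: 7 µg receptor DNA per 6-well by Lipofectamine 2000. Cells re-seeded next day into poly-D-lysine-coated 48-well plates and grown to confluence. Specific [125I]-hPP binding of each mutant expressed relative to wild-type receptor specific binding.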

The target in experiment [1] is hY4R deletion mutant Δ7.78, C-terminally fused to RLuc8 (human) (UniProt P50391). Description: FRET or BRET. (Bioluminescence resonance energy transfer reports proximity on the nanometre scale.)
Sequence of hY4R deletion mutant Δ7.78, C-terminally fused to RLuc8 (human) (P50391 whole entry, stated change not applied, the tested form may be a part): as the sequence (P50391 whole entry S369A/S372A) above, with A369S, A372S counted along it
For experiment [2], the target named is hY4R point mutant S^7.93/96A, C-terminally fused to RLuc8 (human) (UniProt P50391). Description: FRET or BRET.
Sequence of hY4R point mutant S^7.93/96A, C-terminally fused to RLuc8 (human) (P50391 whole entry, change not shown, the tested form may be a part): as the sequence (P50391 whole entry S369A/S372A) above, with A369S, A372S counted along it
Experiment [3] deals with hY4R point mutant E^7.78/79/81A, C-terminally fused to RLuc8 (human) (UniProt P50391). Kind of experiment: FRET or BRET.
Sequence of hY4R point mutant E^7.78/79/81A, C-terminally fused to RLuc8 (human) (P50391 whole entry, stated change not applied, the tested form may be a part): as the sequence (P50391 whole entry S369A/S372A) above, with A369S, A372S counted along it
For experiment [4], the target named is hY4R deletion mutant Δ7.93, C-terminally fused to RLuc8 (human) (UniProt P50391). Kind of experiment: FRET or BRET.
Sequence of hY4R deletion mutant Δ7.93, C-terminally fused to RLuc8 (human) (P50391 whole entry, stated change not applied, the tested form may be a part): as the sequence (P50391 whole entry S369A/S372A) above, with A369S, A372S counted along it
Experiment [5] has as its target hY4R point mutant T^7.87/90A, C-terminally fused to RLuc8 (human) (UniProt P50391). Kind of experiment: FRET or BRET.
The target in experiment [6] is hY4R deletion mutant Δ7.97, C-terminally fused to RLuc8 (human) (UniProt P50391). Description: FRET or BRET.
Sequence of hY4R deletion mutant Δ7.97, C-terminally fused to RLuc8 (human) (P50391 whole entry, stated change not applied, the tested form may be a part): as the sequence (P50391 whole entry S369A/S372A) above, with A369S, A372S counted along it
Experiment [7] concerns the target hY4R point mutant S^7.80/86A, C-terminally fused to RLuc8 (human) (UniProt P50391). Kind of experiment: FRET or BRET.
The target in experiment [8] is hY4R point mutant S^7.100/103A, C-terminally fused to RLuc8 (human) (UniProt P50391). Kind of experiment: FRET or BRET.
Sequence of hY4R point mutant S^7.100/103A, C-terminally fused to RLuc8 (human) (P50391 whole entry, change not shown, the tested form may be a part): as the sequence (P50391 whole entry S369A/S372A) above, with A369S, A372S counted along it
Experiment [9] concerns the target N-terminally HA-tagged hY4R wild type fused to enhanced yellow fluorescent protein (human, UniProt P50391 1-375). Description: radioligand binding.

Sequence of Bovine arrestin-3 N-terminally fused to Venus (P32120 whole entry, the tested form may be a part): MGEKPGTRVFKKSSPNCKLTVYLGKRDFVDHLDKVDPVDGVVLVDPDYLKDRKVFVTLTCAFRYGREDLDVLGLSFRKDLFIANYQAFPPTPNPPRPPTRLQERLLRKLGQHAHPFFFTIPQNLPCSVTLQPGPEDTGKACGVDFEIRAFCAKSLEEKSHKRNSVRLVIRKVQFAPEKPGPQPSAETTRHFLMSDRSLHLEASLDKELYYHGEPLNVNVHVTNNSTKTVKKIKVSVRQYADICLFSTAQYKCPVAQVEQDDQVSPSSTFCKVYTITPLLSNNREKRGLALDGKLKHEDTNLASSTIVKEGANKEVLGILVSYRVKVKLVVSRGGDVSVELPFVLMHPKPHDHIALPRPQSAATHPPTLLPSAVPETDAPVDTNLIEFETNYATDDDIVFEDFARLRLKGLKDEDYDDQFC
Sequence of N-terminally HA-tagged hY4R wild type fused to enhanced yellow fluorescent protein (P50391 whole entry, the tested form may be a part): as the sequence (P50391 whole entry S369A/S372A) above, with A369S, A372S counted along it
Sequence of hY4R point mutant S^7.80/86A, C-terminally fused to RLuc8 (human) (P50391 whole entry, change not shown, the tested form may be a part): as the sequence (P50391 whole entry S369A/S372A) above, with A369S, A372S counted along it
Sequence of hY4R point mutant T^7.87/90A, C-terminally fused to RLuc8 (human) (P50391 whole entry, stated change not applied, the tested form may be a part): as the sequence (P50391 whole entry S369A/S372A) above, with A369S, A372S counted along it

For “TAMRA-hPP: hPP-derivative that was N-terminally modified with a TAMRA fluorophore”, in the experiment with hY4R S^7.100/103A, the “TAMRA-hPP uptake (intracellular fluorescence)” value is on record as 78 ± 11%.

Consider “[^125I]-hPP: radioligand used in binding experiments”, for which, in the experiment on hY4R point mutants, the “cell surface expression ([^125I]-hPP binding)” value is recorded as more than 78%.

On to “Bovine arrestin-3 N-terminally fused to Venus (from UniProt P32120 1-420) (natural protein)”, for which the arr-3 recruitment, maximum net BRET (% of WT) in experiment [1] amounted to 1%; in experiment [2], 49%; in experiment [3], 25%; in experiment [4], 174%; in experiment [5] it was 51%; in experiment [6] it was 186%. Besides, the arr-3 recruitment, maximum net BRET (% of WT) in experiment [7] is 33%; in experiment [8], 95%.

Regarding APLEPVYPGDNATPEQMAQYAADLRRYINMLTRPRY-NH2 (peptide, UniProt P01298 30-65, looked up, also: 125I label (position not given here)) [[^125I]-labelled human pancreatic polypeptide], the “specific binding (% of WT)” value in [9] is 100%.
